Calls of active or inactive are those of the source.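 Rule for the calls, unless noted: active = duplicate-averaged activation above buffer control mean plus 5 SD of those controls; inactive = the rest.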
How the values were obtained:
[1] = thallium flux activation in parental CHO cells, counter-screen for KCNQ1 potentiator project (AID 493006); details: parental CHO-K1 cells, FluxOR thallium flux, at 10 µM; active compounds read high
Method in brief: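 Assay system: Untransfected host CHO-K1 cells with FluxOR thallium dye | Probe or stimulus: Potassium/thallium depolarization pulse | Schedule: Overnight 37 °C plating, 90 min RT dye, 20 min compound | Detection: Kinetic thallium-flux fluorescence | Read-out: Max-minus-min fluorescence over baseline, percent of buffer-to-R-L3 span | Benchmarks: Low control buffer, high control R-L3 activator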

[2] = target: Potassium voltage-gated channel subfamily KQT member 1 (Homo sapiens) (UniProt P51787); assay: KCNQ1 potassium channel potentiators, confirmation, FluxOR thallium flux, CHO cells, duplicates (AID 493007;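 active = potentiation averaged over duplicate wells exceeding buffer-only control mean by more than 3 SD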;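 for outcome: cells depolarized by a potassium plus thallium sulfate stimulus after compound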); details: KCNQ1 cell line, FluxOR thallium flux fluorescence, at 10 µM; active compounds read high, % of reference activator effect, buffer zero
Method in brief: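 Material: KCNQ1-expressing CHO cell line; Incubation: FluxOR dye loading 90 min, compound exposure 20 min, room temperature; Detection: FluxOR Tl+ flux fluorescence, 10 s baseline plus 110 s recording; Read-out: percent activation between buffer and R-L3 responses; Control set: buffer-only wells as 0% and R-L3 activator as 100%; Replication: duplicate wells per compound.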

[3] = target: Potassium voltage-gated channel subfamily KQT member 2 (Rattus norvegicus) (UniProt O88943); assay: rat KCNQ2 channel potentiation, selectivity assay for KCNQ1 potentiator project, KCNQ2-CHO-K1 cells (AID 493009;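 active = mean duplicate potentiation above the buffer control mean plus 5 SD of buffer wells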;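 note: assay conditions were tuned for KCNQ1 rather than KCNQ2 modulators; signal is max minus min fluorescence divided by baseline after thallium stimulus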); details: FluxOR thallium flux fluorescence, at 10 µM; active compounds read high, scaled: buffer 0, activator control 100
[4] = target: Potassium voltage-gated channel subfamily KQT member 1 (Homo sapiens) (UniProt P51787); assay: KCNQ1 channel current potentiators, confirmation, orthogonal assay for KCNQ1 potentiator project, IonWorks patch clamp, KCNQ1-CHO cells (AID 493184;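 active = current rise at least 3 SD above the untreated control mean in each of two repeat wells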); details: automated patch clamp current, at 10 µM; active compounds read high
Method in brief: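 assay system = KCNQ1-expressing CHO cells | medium = external bath solution at pH 7.4 | probe or stimulus = 2,000 ms depolarization, -90 to +40 mV | compound dosing = 10 µM final, single point | measured by = automated voltage clamp, amphotericin B perforated patch | measure = percent current increase versus pre-compound level | replication = duplicates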

Sequence of Potassium voltage-gated channel subfamily KQT member 2 (Rattus norvegicus) (O88943 whole entry, looked up): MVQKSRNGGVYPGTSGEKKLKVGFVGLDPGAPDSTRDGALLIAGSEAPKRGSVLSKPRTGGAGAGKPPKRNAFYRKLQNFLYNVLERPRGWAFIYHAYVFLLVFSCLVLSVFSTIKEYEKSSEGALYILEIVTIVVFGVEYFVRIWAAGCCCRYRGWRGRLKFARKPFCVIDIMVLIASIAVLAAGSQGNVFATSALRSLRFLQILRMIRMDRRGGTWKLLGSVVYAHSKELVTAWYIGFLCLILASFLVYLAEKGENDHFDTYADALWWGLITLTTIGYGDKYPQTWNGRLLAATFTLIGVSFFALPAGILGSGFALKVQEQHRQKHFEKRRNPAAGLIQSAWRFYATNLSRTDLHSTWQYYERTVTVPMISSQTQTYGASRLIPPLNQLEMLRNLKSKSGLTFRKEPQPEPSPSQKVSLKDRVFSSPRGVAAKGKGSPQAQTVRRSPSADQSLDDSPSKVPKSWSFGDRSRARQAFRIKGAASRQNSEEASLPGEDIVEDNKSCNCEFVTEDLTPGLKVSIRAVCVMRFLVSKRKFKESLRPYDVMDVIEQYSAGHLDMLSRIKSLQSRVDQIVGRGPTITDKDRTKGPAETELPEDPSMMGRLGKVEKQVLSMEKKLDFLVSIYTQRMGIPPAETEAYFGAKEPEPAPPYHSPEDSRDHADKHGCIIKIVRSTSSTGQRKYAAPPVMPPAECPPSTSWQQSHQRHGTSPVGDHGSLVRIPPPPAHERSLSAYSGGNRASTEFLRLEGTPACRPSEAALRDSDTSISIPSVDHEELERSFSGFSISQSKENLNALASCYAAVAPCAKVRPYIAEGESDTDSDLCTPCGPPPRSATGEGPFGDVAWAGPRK
Sequence of Potassium voltage-gated channel subfamily KQT member 1 (Homo sapiens) (P51787 whole entry, looked up): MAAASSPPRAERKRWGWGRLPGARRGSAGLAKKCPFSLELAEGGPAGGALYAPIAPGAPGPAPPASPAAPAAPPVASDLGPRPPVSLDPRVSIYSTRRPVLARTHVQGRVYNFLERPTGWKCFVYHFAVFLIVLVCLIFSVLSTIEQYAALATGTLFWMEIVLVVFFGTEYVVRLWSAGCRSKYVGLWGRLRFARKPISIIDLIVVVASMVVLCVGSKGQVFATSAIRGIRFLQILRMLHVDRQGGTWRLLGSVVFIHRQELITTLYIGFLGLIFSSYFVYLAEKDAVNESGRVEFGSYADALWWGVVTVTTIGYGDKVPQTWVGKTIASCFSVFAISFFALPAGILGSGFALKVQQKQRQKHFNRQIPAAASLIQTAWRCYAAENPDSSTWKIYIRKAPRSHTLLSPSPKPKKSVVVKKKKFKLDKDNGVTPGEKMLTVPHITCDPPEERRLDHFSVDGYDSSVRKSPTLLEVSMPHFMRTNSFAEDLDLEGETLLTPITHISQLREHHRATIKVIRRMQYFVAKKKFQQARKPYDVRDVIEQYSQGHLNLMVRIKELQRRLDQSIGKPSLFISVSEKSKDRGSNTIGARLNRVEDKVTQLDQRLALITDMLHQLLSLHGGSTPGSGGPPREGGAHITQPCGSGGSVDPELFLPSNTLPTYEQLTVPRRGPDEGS

Row | Compound | activation [1] | potentiation [2] | potentiation [3] | outcome [4] | outcome [1] | outcome [2] | outcome [3]
1 | COc1cccc(-c2nnc(Nc3nc4c(F)cccc4s3)o2)c1 | 278% (active) | 91.5% (active) | 280% (active) | inactive | – | – | –
2 | O=C(NC(=S)Nc1cccc(C(F)(F)F)c1)c1csnn1 | 595% (active) | 308% (active) | 618% (active) | inactive | – | – | –
3 | O=C(NC(=S)Nc1ccccc1)c1ccc(Br)o1 | – | 21.5% (active) | 158% (active) | inactive | inactive | – | –
4 | CC(=O)N1N=C(c2ccccc2OC(=O)/C=C/c2ccccc2)CC1c1ccccc1 (stereo not given) | – | – | – | inactive | inactive | inactive | inactive
5 | C=CCn1c(SCN2C(=O)c3ccccc3C2=O)nc2ccc(Cl)cc2c1=O | 152% (active) | – | – | inactive | – | inactive | inactive
6 | Cc1c(N=Cc2cc(Br)cc(Br)c2O)cccc1C(=O)O | – | 42% (active) | – | inactive | inactive | – | inactive
7 | CCOc1ccccc1NC(=O)CCC(=O)Nc1ccccc1OCC | – | – | – | inactive | inactive | inactive | inactive
8 | COCCN(Cc1cc2cc3c(cc2nc1Cl)OCO3)C(=O)c1ccc(C)cc1 | – | – | – | inactive | inactive | inactive | inactive
9 | O=C1CC(c2ccccc2)CC(O)=C1C=Nc1ccc(O)cc1 (stereo not given) | – | – | – | inactive | inactive | inactive | inactive
10 | CN(C(=O)c1cc(COc2c(F)cccc2F)on1)C1CCOC1 (stereo not given) | – | – | – | inactive | inactive | inactive | inactive
11 | O=C(Nc1cc(=O)[nH]c(=O)[nH]1)c1cccc(Br)c1 | – | – | – | inactive | inactive | inactive | inactive
12 | CSc1nccc(-c2nn(-c3ccc(C)cc3)ccc2=O)n1 | – | – | – | inactive | inactive | inactive | inactive
13 | O=C(CSc1nc(=O)n2ccccc2n1)NCc1ccccc1 | – | – | – | inactive | inactive | inactive | inactive
14 | CC1CCCC(NC(=S)NC(=O)c2cncc(Br)c2)C1C (stereo not given) | – | 32% (active) | – | inactive | inactive | – | inactive
15 | CSc1ccccc1NC(=O)c1ccc2c(c1)CCN2S(C)(=O)=O | – | – | – | inactive | inactive | inactive | inactive
16 | O=C1CC(c2cccs2)Cc2nc(NC(=O)C3CC3)ncc21 (stereo not given) | – | – | – | inactive | inactive | inactive | inactive
17 | O=C(/C=C/c1ccc(Br)cc1)NC(=S)Nc1ccc(S(=O)(=O)Nc2nccs2)cc1 | – | – | – | inactive | inactive | inactive | inactive
18 | CCN(CC)S(=O)(=O)c1cc(OC)ccc1N=Nc1ccc(O)c2ncccc12 | – | 37.5% (active) | 148% (active) | inactive | inactive | – | –
19 | CC(=O)c1cccc(NC(=S)NC(=O)c2ccc(Cl)cc2)c1 | – | – | – | inactive | inactive | inactive | inactive
20 | O=C(NC(=S)N1CCCCCC1)c1ccccc1 | – | – | – | inactive | inactive | inactive | inactive

Row | Compound | activation [1] | potentiation [2] | potentiation [3] | outcome [4] | outcome [1] | outcome [2] | outcome [3]
21 | O=C(CSc1nc2ccccc2[nH]1)N/N=C/c1ccncc1 | – | – | – | inactive | inactive | inactive | inactive
22 | Cc1ccc2cc3cc(C(=O)NC4CC4)oc3nc2c1 | – | – | – | inactive | inactive | inactive | inactive
23 | NC(=O)c1ccccc1NC(=O)N1CCOCC1 | – | – | – | inactive | inactive | inactive | inactive
24 | CC(/C=N/NC(=O)c1cc(-c2cccs2)[nH]n1)=C\c1ccccc1 | 184% (active) | 116% (active) | 250% (active) | inactive | – | – | –
25 | C/C(Cl)=C\Cn1c(O)c(N=NC(N)=S)c2cc(Br)ccc21 | – | 70.5% (active) | – | inactive | inactive | – | inactive
26 | COc1ccc2nc(/N=C/c3c(C)[nH]n(-c4ccc(C)cc4)c3=O)sc2c1 | 340% (active) | 273% (active) | 518% (active) | inactive | – | – | –
27 | C=CCn1c(=S)[nH]c2sc3c(c2c1=O)CCCC3 | 294% (active) | 97% (active) | 294% (active) | inactive | – | – | –
28 | Cc1nc(NCCc2cnc[nH]2)c2oc3ccccc3c2n1 | – | – | – | inactive | inactive | inactive | inactive
29 | CCOC(=O)C1=C(O)c2ccccc2C(=O)/C1=C\c1ccc(CC)cc1 | 177% (active) | 114% (active) | 156% (active) | inactive | – | – | –
30 | O=C(NC(=S)Nc1ccccc1N1CCCCC1)c1ccc(F)cc1Cl | – | 49.5% (active) | – | inactive | inactive | – | inactive
31 | O=C(c1ccc(COc2ccc(Cl)cc2)o1)N1CCN(Cc2ccc3c(c2)OCO3)CC1 | – | 25% (active) | – | inactive | inactive | – | inactive
32 | COc1ccc(CN(C)C(=O)c2cccc(NS(=O)(=O)c3ccccc3)c2)cc1F | – | – | – | inactive | inactive | inactive | inactive
33 | Cc1ccc(S(=O)(=O)N2CCN(C(=O)CCC(=O)OCC(=O)Nc3cccc(C#N)c3)CC2)cc1 | – | – | – | inactive | inactive | inactive | inactive
34 | COC(=O)C1C(c2ccc(OC)c(OC)c2)NC(c2ccc(OC)c(OC)c2)C(C(=O)OC)S1(=O)=O (stereo not given) | – | – | – | inactive | inactive | inactive | inactive
35 | O=C(NC(=S)Nc1ccccc1)c1csnn1 | 588% (active) | 260% (active) | 642% (active) | inactive | – | – | –
36 | CCn1c(=S)[nH]c2scc(-c3cccs3)c2c1=O | 548% (active) | 246% (active) | 528% (active) | inactive | – | – | –
37 | Cc1sc(NC(=O)CS(=O)(=O)c2ccccc2)c(C#N)c1C | – | – | – | inactive | inactive | inactive | inactive
38 | Cc1ccc(/C=C/C(=O)C2C(=O)c3ccccc3C2=O)cc1 | 227% (active) | 58.5% (active) | 206% (active) | inactive | – | – | –
39 | O=C(COC(=O)C1CCC(=O)N1)Nc1ccc(Oc2ccccc2)cc1 (stereo not given) | – | – | – | inactive | inactive | inactive | inactive
40 | O=c1c2cccnc2[nH]c(=S)n1CCC1=CCCCC1 | 258% (active) | 64% (active) | 229% (active) | inactive | – | – | –

Row | Compound | activation [1] | potentiation [2] | potentiation [3] | outcome [4] | outcome [1] | outcome [2] | outcome [3]
41 | COC(=O)C(C)Sc1nc2c(c(=O)n(C)c(=O)n2C)n1Cc1cccc(C)c1 (stereo not given) | – | – | – | inactive | inactive | inactive | inactive
42 | O=c1[nH]c2ccc(Cl)cc2c(-c2ccccc2)c1N1CCN(CCO)CC1 | – | – | – | inactive | inactive | inactive | inactive
43 | CCCn1c(NC(=O)CN2C(=O)NC3(CCCC3)C2=O)nc2ccccc21 | – | – | – | inactive | inactive | inactive | inactive
44 | CCCCOC(=O)c1ccc(NC(=S)NC(=O)c2c(Cl)cnn2CC)cc1 | 208% (active) | 196% (active) | 298% (active) | inactive | – | – | –
45 | Cc1cc(/C=C2\C(=N)N3N=C(c4ccco4)SC3=NC2=O)c(C)n1Cc1ccccc1 | – | 37% (active) | – | inactive | inactive | – | inactive
46 | O=C1c2cccc3cccc(c23)C(=O)C1(O)O | – | – | – | inactive | inactive | inactive | inactive
47 | Cc1sc(-n2c(C)cc(/C=N/n3cnnc3)c2C)c(C#N)c1C | – | 17.5% (active) | – | inactive | inactive | – | inactive
48 | Cc1ccc(OCCN2C(=O)c3ccccc3C2=O)c([N+](=O)[O-])c1 | – | – | – | inactive | inactive | inactive | inactive
49 | S=c1nc(-c2ccccc2)[nH]c2ccccc12 | 316% (active) | 110% (active) | 294% (active) | inactive | – | – | –
50 | Cc1cccc(C(=O)Oc2csc(=S)n2C(=O)c2cccc(C)c2)c1 | 139% (active) | 27% (active) | 158% (active) | inactive | – | – | –
51 | COc1ccc(Cl)cc1N(C)C(=O)CCNC(=O)Cn1cnc2ccccc2c1=O | – | 22.5% (active) | 157% (active) | inactive | inactive | – | –
52 | Cc1ccc(N=Nc2ccc(O)c3ncccc23)cc1 | 185% (active) | 52.5% (active) | 229% (active) | inactive | – | – | –
53 | CC(O)Cc1cn([C@@H](CCCCN)C(=O)N2CCNCC2)nn1 (stereo not given in full) | – | – | – | inactive | inactive | inactive | inactive
54 | CS(=O)(=O)N1CCN(Cc2ccc(C(F)(F)F)cc2)CC1 | – | – | – | inactive | inactive | inactive | inactive
55 | COc1ccc(/C=N/NC(=O)c2[nH]nc3c2CCc2ccccc2-3)cc1OC | 240% (active) | 85% (active) | 228% (active) | inactive | – | – | –
56 | O=C(NCc1ccco1)c1ccc(=O)oc1 | – | – | – | inactive | inactive | inactive | inactive
57 | Cc1nn(C)c(C(=O)NC(=S)Nc2ccc([N+](=O)[O-])cc2)c1Cl | 166% (active) | 72% (active) | 196% (active) | inactive | – | – | –
58 | CCc1ccc2nc(NC(=O)c3cc(C)on3)sc2c1 | 157% (active) | 55% (active) | 151% (active) | inactive | – | – | –
59 | C=CCn1c(N)c(C(=O)Nc2ccc(C)cc2)sc1=S | – | – | – | inactive | inactive | inactive | inactive
60 | CC(=O)O[C@H]1CSC[C@H]1NC(=O)c1ccccc1 | – | – | – | inactive | inactive | inactive | inactive

— PubChem BioAssay
